Source: ChEMBL document CHEMBL1833887, “Synthesis and evaluation of 7-substituted 4-aminoquinoline analogues for antimalarial activity” (J Med Chem, 2011)
Converted amounts (≈) assume the structure as drawn.

Tests used:
[1] = Solubility of the compound at pH 7.4 after 18 hrs by UV spectroscopic analysis; format: physicochemical; conditions: buffer
Method in brief: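 Kinetic solubility. A 10 mM stock is diluted 1:100 into PBS pH 7.4 and incubated 18 h at room temperature, then filtered; the filtrate is mixed 1:1 with 1-propanol. UV spectrum (250–500 nm) compared by AUC with a 1-propanol/PBS reference. Single experiment in triplicate.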

[2] = Permeability of the compound at pH 7.4 after 30 mins by PAMPA; format: ADME; conditions: read-out: permeability
Method in brief: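 PAMPA at pH 7.4. A 10 mM DMSO stock is diluted into system solution buffer; its UV spectrum serves as reference. Membrane painted with GIT lipid, acceptor chamber holds acceptor solution buffer. Sandwich stirred for 30 min, aqueous boundary layer set to 40. Donor and acceptor UV spectra read at 250–500 nm. Permeability coefficient from the AUCs of reference, donor and acceptor. Single experiment in triplicate.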

[3] = Dissociation constant, pKa of the compound; format: physicochemical
[4] = tested on: Plasmodium falciparum; assay: Antimalarial activity against chloroquine-sensitive Plasmodium falciparum 3D7 infected in human erythrocytes assessed as reduction in parasitemia after 72 hrs by spectrophotometry; format: functional, organism-based; conditions: 3D7, 72 h
[5] = tested on: Plasmodium falciparum; assay: Antimalarial activity against chloroquine-resistant Plasmodium falciparum K1 infected in human erythrocytes assessed as reduction in parasitemia after 72 hrs by spectrophotometry; format: functional, organism-based; conditions: K1, 72 h
[6] = tested on: Plasmodium falciparum; assay: Ratio of EC50 for chloroquine-resistant Plasmodium falciparum K1 infected in human erythrocytes to EC50 for chloroquine-sensitive Plasmodium falciparum 3D7 infected in human erythrocytes; format: functional
[7] = tested on: HepG2; assay: Cytotoxicity against human HepG2 cells assessed as intracellular ATP level after 72 hrs by Celltiter-Glo luminescent assay; format: cell-based; conditions: HepG2, 72 h
[8] = Ratio of EC50 for human HepG2 cells to EC50 for Plasmodium falciparum 3D7 infected in human erythrocytes
[9] = Ratio of EC50 for human HepG2 cells to EC50 for Plasmodium falciparum K1 infected in human erythrocytes

| SMILES | solubility at 18 h [1] [µM] | Papp at 0.5 h [2] [×10⁻⁶ cm/s] | pKa [3] | EC50 [4] [nM] | EC50 [5] [nM] | Ratio EC50 [6] | EC50 [7] [nM] | Ratio EC50 [8] | Ratio EC50 [9] |
| --- | --- | --- | --- | --- | --- | --- | --- | --- | --- |
| COc1cccc(CNCCCNc2ccnc3cc(Cc4cccc(C(F)(F)F)c4)ccc23)c1O | 4.2 (≈ 2.08 µg/mL) | 23 | 9.47 | 25 | 2190 | 87.9 | 1720 | 69 | 0.8 |
| Fc1ccc(Cc2ccc3c(NCCCNCc4ccc5c(c4)OCO5)ccnc3c2)c(Cl)c1 | 4.2 (≈ 2.01 µg/mL) | 23 | 9.47 | 27 | 953 | 35.9 | 16000 | 603.8 | 16.8 |
| CCC(CC)c1ccc2c(NCCCNCc3ccc4c(c3)OCO4)ccnc2c1 | 4.2 (≈ 1.7 µg/mL) | 23 | 9.47 | 27 | 1060 | 39.5 | 6350 | 235.1 | 6 |
| CC(C)CCc1ccc2c(NCCCNCc3ccc4c(c3)OCO4)ccnc2c1 | 4.2 (≈ 1.7 µg/mL) | 23 | 9.47 | 27 | 206 | 7.6 | 2800 | 103.1 | 13.5 |
| COc1ccc(F)cc1CNCCCNc1ccnc2cc(Cc3ccc(C#N)cc3)ccc12 | 4.2 (≈ 1.91 µg/mL) | 23 | 9.47 | 28 | 770 | 27.5 | 6050 | 216.2 | 7.9 |
| COc1ccc(F)cc1CNCCCNc1ccnc2cc(Cc3cc(C)cc(C)c3)ccc12 | 4.2 (≈ 1.92 µg/mL) | 23 | 9.47 | 34 | 794 | 23.1 | 940 | 27.4 | 1.2 |
| N#Cc1ccc(Cc2ccc3c(NCCCNCc4ccco4)ccnc3c2)cc1 | 4.2 (≈ 1.67 µg/mL) | 23 | 9.47 | 39 | 382 | 9.7 | 7910 | 201.9 | 20.7 |
| FC(F)(F)c1cccc(Cc2ccc3c(NCCCNCc4ccc5c(c4)OCO5)ccnc3c2)c1 | 4.2 (≈ 2.07 µg/mL) | 23 | 9.47 | 39 | 1310 | 33.5 | 2200 | 56.1 | 1.7 |
| c1ccc(Cc2ccc3c(NCCCNCc4ccco4)ccnc3c2)cc1 | 4.2 (≈ 1.56 µg/mL) | 23 | 9.47 | 40 | 3550 | 89.9 | 16000 | 405.1 | 4.5 |
| COc1ccc(F)cc1CNCCCNc1ccnc2cc(Cc3cccc(C(F)(F)F)c3)ccc12 | 4.2 (≈ 2.09 µg/mL) | 23 | 9.47 | 40 | 323 | 8.1 | 440 | 11 | 1.3 |
| CCC(CC)c1ccc2c(NCCCNCc3cc(F)ccc3OC)ccnc2c1 | 4.2 (≈ 1.72 µg/mL) | 23 | 9.47 | 40 | 1930 | 48 | 7860 | 194.9 | 4.1 |
| c1cc(NCCCNCc2ccc3c(c2)OCO3)c2ccc(CC3CCCCC3)cc2n1 | 4.2 (≈ 1.81 µg/mL) | 23 | 9.47 | 41 | 701 | 17.3 | 6290 | 155.2 | 9 |
| Cc1cc(C)cc(Cc2ccc3c(NCCCNCc4ccc5c(c4)OCO5)ccnc3c2)c1 | 4.2 (≈ 1.91 µg/mL) | 23 | 9.47 | 41 | 1040 | 25.6 | 2250 | 55.5 | 2.2 |
| c1ccc(CCc2ccc3c(NCCCNCc4ccco4)ccnc3c2)cc1 | 4.2 (≈ 1.62 µg/mL) | 23 | 9.47 | 46 | 2930 | 63.7 | 16000 | 347.8 | 5.5 |
| COc1cccc(CNCCCNc2ccnc3cc(CC4CCCCC4)ccc23)c1O | 4.2 (≈ 1.82 µg/mL) | 23 | 9.47 | 50 | 2610 | 52.7 | 970 | 19.6 | 0.4 |
| c1coc(CNCCCNc2ccnc3cc(CC4CCCCC4)ccc23)c1 | 4.2 (≈ 1.59 µg/mL) | 23 | 9.47 | 55 | 621 | 11.2 | 1700 | 30.7 | 2.7 |
| FC(F)(F)c1cccc(Cc2ccc3c(NCCCNCc4ccco4)ccnc3c2)c1 | 4.2 (≈ 1.85 µg/mL) | 23 | 9.47 | 56 | 743 | 13.2 | 3190 | 56.7 | 4.3 |
| Fc1ccc(Cc2ccc3c(NCCCNCc4ccco4)ccnc3c2)cc1 | 4.2 (≈ 1.64 µg/mL) | 23 | 9.47 | 57 | 1660 | 28.9 | 5600 | 97.5 | 3.4 |
| CC(C)Cc1ccc2c(NCCCNCc3ccc4c(c3)OCO4)ccnc2c1 | 4.2 (≈ 1.64 µg/mL) | 23 | 9.47 | 66 | 1810 | 27.7 | 2380 | 36.3 | 1.3 |
| COc1ccc(F)cc1CNCCCNc1ccnc2cc(Cc3ccc(F)cc3)ccc12 | 4.2 (≈ 1.88 µg/mL) | 23 | 9.47 | 75 | 580 | 7.8 | 3530 | 47.1 | 6.1 |
| CCC(CC)c1ccc2c(NCCCNCc3ccco3)ccnc2c1 | 4.2 (≈ 1.48 µg/mL) | 23 | 9.47 | 86 | 4300 | 50.1 | 6760 | 78.7 | 1.6 |
| COc1ccc(F)cc1CNCCCNc1ccnc2cc(CC(C)C)ccc12 | 4.2 (≈ 1.66 µg/mL) | 23 | 9.47 | 89 | 2120 | 23.9 | 2900 | 32.7 | 1.4 |
| COc1ccc(F)cc1CNCCCNc1ccnc2cc(C3CCCCC3)ccc12 | 4.2 (≈ 1.77 µg/mL) | 23 | 9.47 | 90 | 1600 | 17.7 | 2290 | 25.4 | 1.4 |
| COc1ccc(F)cc1CNCCCNc1ccnc2cc(CCC(C)C)ccc12 | 4.2 (≈ 1.72 µg/mL) | 23 | 9.47 | 116 | 360 | 3.1 | 890 | 7.7 | 2.5 |
| c1coc(CNCCCNc2ccnc3cc(C4CCCCC4)ccc23)c1 | 4.2 (≈ 1.53 µg/mL) | 23 | 9.47 | 118 | 3900 | 33.1 | 4760 | 40.4 | 1.2 |
| Fc1ccc(Cc2ccc3c(NCCCNCc4ccc5c(c4)OCO5)ccnc3c2)cc1 | 4.2 (≈ 1.86 µg/mL) | 23 | 9.47 | 127 | 256 | 2 | 5550 | 43.7 | 21.7 |
| c1cc(NCCCNCc2ccc3c(c2)OCO3)c2ccc(C3CCCCC3)cc2n1 | 4.2 (≈ 1.75 µg/mL) | 23 | 9.47 | 128 | 4710 | 36.7 | 3020 | 23.6 | 0.6 |
| COc1ccc(F)cc1CNCCCNc1ccnc2cc(CCc3ccccc3)ccc12 | 4.2 (≈ 1.86 µg/mL) | 23 | 9.47 | 132 | 2140 | 16.2 | 4240 | 32.1 | 2 |
| COc1ccc(F)cc1CNCCCNc1ccnc2cc(CC3CCCCC3)ccc12 | 4.2 (≈ 1.83 µg/mL) | 23 | 9.47 | 138 | 687 | 5 | 1830 | 13.3 | 2.7 |
